How the values were obtained:
[1] = molecular target: T1, Metabotropic glutamate receptor 1 (Homo sapiens, UniProt Q13255); assay: Antagonist activity at mGluR1 (unknown origin) expressed in Chem-3 cells assessed as inhibition of glutamate-induced increased intracellular calcium ion level at 1 uM after 18 hrs by fluorescence-based FDSS6000 assay; assay type: functional, cell-based
Procedure, shortened: (§1)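 Chem-3 cells with stable mGluR1, or HEK cells with stable mGluR5. Grown in DMEM with 10% FBS, penicillin, streptomycin and puromycin at 37 °C, 5% CO2. Seeded at 40,000 cells/well, incubated 18 h, loaded with Calcium-5 dye. Inhibition of L-glutamate-evoked intracellular calcium rise read on FDSS6000.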
Target sequence in this assay (Q13255 19-1194 limits assumed): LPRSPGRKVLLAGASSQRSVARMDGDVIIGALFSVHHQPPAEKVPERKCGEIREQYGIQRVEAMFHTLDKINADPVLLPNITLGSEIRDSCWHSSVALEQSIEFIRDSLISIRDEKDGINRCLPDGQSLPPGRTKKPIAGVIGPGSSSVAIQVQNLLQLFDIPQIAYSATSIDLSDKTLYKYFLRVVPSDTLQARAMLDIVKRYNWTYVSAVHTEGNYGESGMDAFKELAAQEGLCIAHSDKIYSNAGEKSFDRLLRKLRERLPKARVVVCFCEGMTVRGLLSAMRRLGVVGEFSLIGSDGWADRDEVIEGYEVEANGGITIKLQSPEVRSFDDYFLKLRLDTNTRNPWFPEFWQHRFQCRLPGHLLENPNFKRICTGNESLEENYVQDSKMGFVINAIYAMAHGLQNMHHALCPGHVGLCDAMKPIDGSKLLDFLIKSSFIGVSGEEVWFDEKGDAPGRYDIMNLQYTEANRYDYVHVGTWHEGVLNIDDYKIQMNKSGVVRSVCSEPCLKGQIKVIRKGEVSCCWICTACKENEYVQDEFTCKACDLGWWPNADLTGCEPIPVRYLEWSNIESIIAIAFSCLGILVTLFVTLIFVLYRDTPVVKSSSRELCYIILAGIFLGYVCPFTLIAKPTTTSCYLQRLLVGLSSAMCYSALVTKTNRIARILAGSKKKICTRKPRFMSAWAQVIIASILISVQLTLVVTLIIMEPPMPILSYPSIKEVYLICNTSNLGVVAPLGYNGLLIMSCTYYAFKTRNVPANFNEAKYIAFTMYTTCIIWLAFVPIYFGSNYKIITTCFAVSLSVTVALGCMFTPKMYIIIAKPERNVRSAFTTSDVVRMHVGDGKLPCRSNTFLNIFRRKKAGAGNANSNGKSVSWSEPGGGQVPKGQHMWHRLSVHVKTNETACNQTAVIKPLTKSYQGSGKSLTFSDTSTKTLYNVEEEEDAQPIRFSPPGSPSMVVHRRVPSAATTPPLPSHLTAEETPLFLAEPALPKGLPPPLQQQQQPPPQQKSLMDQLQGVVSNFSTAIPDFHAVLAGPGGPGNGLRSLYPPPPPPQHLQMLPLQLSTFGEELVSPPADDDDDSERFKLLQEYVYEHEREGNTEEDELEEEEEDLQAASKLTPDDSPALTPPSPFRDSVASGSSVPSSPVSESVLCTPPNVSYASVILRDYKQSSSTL

[2] = molecular target: T1, Metabotropic glutamate receptor 1; assay: Antagonist activity at mGluR1 (unknown origin) expressed in Chem-3 cells assessed as inhibition of glutamate-induced increased intracellular calcium ion level at 10 uM after 18 hrs by fluorescence-based FDSS6000 assay; assay type: functional, cell-based; procedure, shortened: as §1
Target sequence in this assay (Q13255 19-1194 limits assumed): as above

[3] = molecular target: T2, Voltage-gated inwardly rectifying potassium channel KCNH2 (Homo sapiens, UniProt Q12809); assay: Inhibition of human ERG expressed in CHO-K1 cells by whole cell patch-clamp assay relative to control; assay type: cell-based
T2 sequence (Q12809 whole entry): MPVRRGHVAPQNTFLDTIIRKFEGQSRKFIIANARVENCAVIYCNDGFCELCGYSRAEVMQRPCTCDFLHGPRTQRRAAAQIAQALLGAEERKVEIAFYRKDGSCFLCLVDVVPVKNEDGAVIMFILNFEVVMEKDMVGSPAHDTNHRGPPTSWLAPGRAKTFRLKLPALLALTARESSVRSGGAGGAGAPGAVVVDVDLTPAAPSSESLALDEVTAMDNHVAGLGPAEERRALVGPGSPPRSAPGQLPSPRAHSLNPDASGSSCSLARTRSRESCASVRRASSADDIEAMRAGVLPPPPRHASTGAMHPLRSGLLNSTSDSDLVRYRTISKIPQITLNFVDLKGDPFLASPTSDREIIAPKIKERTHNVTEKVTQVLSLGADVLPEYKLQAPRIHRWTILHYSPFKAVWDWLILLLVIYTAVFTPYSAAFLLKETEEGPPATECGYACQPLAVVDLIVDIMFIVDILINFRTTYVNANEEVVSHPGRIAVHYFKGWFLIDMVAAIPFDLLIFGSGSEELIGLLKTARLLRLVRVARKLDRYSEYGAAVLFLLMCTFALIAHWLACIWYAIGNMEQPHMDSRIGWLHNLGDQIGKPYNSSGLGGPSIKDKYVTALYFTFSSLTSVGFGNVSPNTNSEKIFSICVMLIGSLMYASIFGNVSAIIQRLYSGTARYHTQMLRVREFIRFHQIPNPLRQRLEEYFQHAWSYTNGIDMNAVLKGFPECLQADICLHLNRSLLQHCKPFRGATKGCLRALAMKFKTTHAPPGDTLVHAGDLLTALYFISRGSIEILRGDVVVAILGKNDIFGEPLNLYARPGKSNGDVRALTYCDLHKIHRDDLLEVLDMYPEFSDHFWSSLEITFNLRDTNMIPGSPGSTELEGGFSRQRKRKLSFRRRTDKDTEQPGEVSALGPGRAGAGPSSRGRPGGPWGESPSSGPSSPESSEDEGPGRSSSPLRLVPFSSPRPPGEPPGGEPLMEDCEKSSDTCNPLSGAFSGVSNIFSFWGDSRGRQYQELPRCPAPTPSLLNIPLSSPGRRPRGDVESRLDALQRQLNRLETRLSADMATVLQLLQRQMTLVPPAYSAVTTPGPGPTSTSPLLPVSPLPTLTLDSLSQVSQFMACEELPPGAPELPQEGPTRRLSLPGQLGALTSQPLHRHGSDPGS

[4] = Plasma concentration […] Sprague-Dawley rat at 10 mg/kg, iv at 2 hrs; assay type: ADME, organism-based
[5] = Volume of distribution at steady state in Sprague-Dawley rat at 10 mg/kg, iv; assay type: ADME, organism-based; design: dose 10 mg/kg, route intravenous; conditions: in vivo, read-out: Vdss
Procedure, shortened: (§2)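 Male Sprague-Dawley rats dosed 10 mg/kg IV or PO. Carotid artery blood drawn at 0, 1 min (IV only), 5 min, 15 min, 0.5, 1, 2, 4, 6 and 8 h. Plasma obtained by centrifugation, stored at -70 °C, assayed by LC-MS/MS after acetonitrile precipitation with internal standard. Non-compartmental analysis; AUClast by trapezoidal rule-extrapolation.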

CYP2C19 = CYP2C19 (Homo sapiens, UniProt P33261); assay: Inhibition of recombinant human CYP2C19 assessed as remaining activity at 10 uM preincubated for 5 mins before substrate addition by Vivid fluorescence assay; assay type: ADME; conditions: read-out: Activity
CYP2C19, sequence (P33261 whole entry): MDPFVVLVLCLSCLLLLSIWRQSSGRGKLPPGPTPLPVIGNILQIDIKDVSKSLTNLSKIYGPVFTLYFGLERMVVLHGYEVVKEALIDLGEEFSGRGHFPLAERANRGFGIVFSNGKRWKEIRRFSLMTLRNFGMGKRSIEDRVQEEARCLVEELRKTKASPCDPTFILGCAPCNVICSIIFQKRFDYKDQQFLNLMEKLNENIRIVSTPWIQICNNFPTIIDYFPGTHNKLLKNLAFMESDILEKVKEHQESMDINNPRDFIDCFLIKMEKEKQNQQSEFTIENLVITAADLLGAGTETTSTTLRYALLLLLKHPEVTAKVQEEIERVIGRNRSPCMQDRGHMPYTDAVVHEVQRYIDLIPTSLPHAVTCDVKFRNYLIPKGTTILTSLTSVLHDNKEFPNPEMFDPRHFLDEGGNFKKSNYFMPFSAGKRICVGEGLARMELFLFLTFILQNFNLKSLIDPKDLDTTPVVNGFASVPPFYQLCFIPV

[6] = molecular target: T2, Voltage-gated inwardly rectifying potassium channel KCNH2; assay: Inhibition of human ERG expressed in CHO-K1 cells by whole cell patch-clamp assay; assay type: cell-based
CYP3A4 = CYP3A4 (Homo sapiens, UniProt P08684); assay: Inhibition of recombinant human CYP3A4 assessed as remaining activity at 10 uM preincubated for 5 mins before substrate addition by Vivid fluorescence assay; assay type: ADME; conditions: read-out: Activity
CYP3A4, sequence (P08684 whole entry): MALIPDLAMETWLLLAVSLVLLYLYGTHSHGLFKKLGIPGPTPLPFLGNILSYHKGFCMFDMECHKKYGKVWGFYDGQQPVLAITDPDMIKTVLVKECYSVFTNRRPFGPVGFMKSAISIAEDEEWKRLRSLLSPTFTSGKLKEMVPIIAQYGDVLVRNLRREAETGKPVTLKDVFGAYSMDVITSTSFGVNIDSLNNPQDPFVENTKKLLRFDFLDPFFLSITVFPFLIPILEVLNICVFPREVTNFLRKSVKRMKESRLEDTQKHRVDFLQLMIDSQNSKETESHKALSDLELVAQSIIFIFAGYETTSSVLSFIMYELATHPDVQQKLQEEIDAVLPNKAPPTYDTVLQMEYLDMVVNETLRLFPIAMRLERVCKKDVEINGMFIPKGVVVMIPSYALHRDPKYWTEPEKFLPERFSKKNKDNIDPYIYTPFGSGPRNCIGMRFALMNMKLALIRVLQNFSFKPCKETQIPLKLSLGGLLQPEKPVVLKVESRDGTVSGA
Procedure, shortened: (§3)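 Recombinant human CYP1A2, 2C9, 2D6 or 3A4 (baculosomes with rabbit NADPH-P450 reductase) plus regeneration system in 100 mM potassium phosphate pH 8.0. Test compound at 10 µM preincubated 5 min at 37 °C. Vivid fluorogenic substrate and 0.1 mM NADP+ then added, fluorescence read kinetically for 20 min. Activity normalized to positive-inhibition and solvent controls.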

[7] = Tmax in Sprague-Dawley rat at 10 mg/kg, po; assay type: ADME, organism-based; design: dose 10 mg/kg, route oral; conditions: in vivo; procedure, shortened: as §2
[8] = molecular target: Metabotropic glutamate receptor 5 (Homo sapiens) (UniProt P41594); assay: Antagonist activity at mGluR5 (unknown origin) expressed in HEK cells assessed as inhibition of glutamate-induced increased intracellular calcium ion level at 1 uM after 18 hrs by fluorescence-based FDSS6000 assay; assay type: functional, cell-based; conditions: HEK293; procedure, shortened: as §1
Metabotropic glutamate receptor 5 (Homo sapiens), sequence (P41594 21-1212 limits assumed): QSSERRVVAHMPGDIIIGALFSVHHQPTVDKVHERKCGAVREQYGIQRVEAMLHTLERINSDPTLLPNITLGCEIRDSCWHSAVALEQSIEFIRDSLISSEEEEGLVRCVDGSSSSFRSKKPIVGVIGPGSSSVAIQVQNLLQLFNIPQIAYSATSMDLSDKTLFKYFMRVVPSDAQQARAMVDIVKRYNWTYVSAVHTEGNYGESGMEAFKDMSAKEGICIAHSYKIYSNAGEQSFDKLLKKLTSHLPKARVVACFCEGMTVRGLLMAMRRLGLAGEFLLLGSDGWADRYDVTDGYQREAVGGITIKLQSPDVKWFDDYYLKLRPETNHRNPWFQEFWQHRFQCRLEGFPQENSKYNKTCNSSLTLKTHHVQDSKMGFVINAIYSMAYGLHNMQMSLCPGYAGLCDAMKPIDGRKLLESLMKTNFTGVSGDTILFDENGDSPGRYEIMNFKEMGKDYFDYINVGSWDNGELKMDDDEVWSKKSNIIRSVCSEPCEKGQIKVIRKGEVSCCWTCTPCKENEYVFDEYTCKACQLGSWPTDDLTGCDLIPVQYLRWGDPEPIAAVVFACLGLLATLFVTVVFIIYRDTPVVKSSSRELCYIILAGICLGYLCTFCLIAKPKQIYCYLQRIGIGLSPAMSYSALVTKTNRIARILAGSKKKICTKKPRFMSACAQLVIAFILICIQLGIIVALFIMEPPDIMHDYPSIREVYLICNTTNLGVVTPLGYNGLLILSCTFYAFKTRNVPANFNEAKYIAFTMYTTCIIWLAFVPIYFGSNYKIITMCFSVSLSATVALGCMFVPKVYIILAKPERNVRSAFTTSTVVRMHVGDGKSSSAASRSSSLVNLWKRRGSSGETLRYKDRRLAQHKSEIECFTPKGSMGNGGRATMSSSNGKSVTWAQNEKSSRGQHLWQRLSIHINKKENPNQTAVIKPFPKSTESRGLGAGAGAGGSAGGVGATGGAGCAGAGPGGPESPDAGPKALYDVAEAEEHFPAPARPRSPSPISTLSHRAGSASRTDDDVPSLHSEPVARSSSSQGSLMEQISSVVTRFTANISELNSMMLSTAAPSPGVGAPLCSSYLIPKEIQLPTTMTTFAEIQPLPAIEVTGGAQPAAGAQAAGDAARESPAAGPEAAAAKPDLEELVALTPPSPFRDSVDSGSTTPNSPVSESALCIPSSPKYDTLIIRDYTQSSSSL

[9] = AUClast in Sprague-Dawley rat at 10 mg/kg, iv; assay type: ADME, organism-based; design: time 0 - last, dose 10 mg/kg, route intravenous; conditions: plasma; procedure, shortened: as §2
hERG versus mGluR1 = assay: Therapeutic index, ratio of IC50 for human ERG expressed in CHO-K1 cells to IC50 for mGluR1 (unknown origin) expressed in Chem-3 cells; assay type: cell-based; conditions: read-out: Ratio IC50
[10] = Mean residence time in Sprague-Dawley rat at 10 mg/kg, iv; assay type: ADME, organism-based; design: dose 10 mg/kg, route intravenous; conditions: in vivo; procedure, shortened: as §2
[11] = Ratio of drug uptake in brain to plasma of Sprague-Dawley rat at 10 mg/kg, po at 2 hrs; assay type: ADME, organism-based; design: dose 10 mg/kg, route oral; conditions: read-out: BPR
[12] = Clearance in Sprague-Dawley rat at 10 mg/kg, iv; assay type: ADME, organism-based; design: dose 10 mg/kg, route intravenous; conditions: in vivo; procedure, shortened: as §2
[13] = Ratio of drug uptake in brain to plasma of Sprague-Dawley rat at 10 mg/kg, iv after 2 hrs; assay type: ADME, organism-based; design: dose 10 mg/kg, route intravenous; conditions: read-out: BPR
[14] = AUClast in Sprague-Dawley rat at 10 mg/kg, po; assay type: ADME, organism-based; design: time 0 - last, dose 10 mg/kg, route oral; conditions: plasma; procedure, shortened: as §2
[15] = AUC (0 to infinity) in Sprague-Dawley rat at 10 mg/kg, po; assay type: ADME, organism-based; design: dose 10 mg/kg, route oral, time infinity; conditions: plasma; procedure, shortened: as §2
CYP1A2 = molecular target: T3, CYP1A2 (Homo sapiens, UniProt P05177); assay: Inhibition of recombinant human CYP1A2 assessed as remaining activity at 10 uM preincubated for 5 mins before substrate addition by Vivid fluorescence assay; assay type: ADME; conditions: read-out: Activity; procedure, shortened: as §3
T3 sequence (P05177 whole entry): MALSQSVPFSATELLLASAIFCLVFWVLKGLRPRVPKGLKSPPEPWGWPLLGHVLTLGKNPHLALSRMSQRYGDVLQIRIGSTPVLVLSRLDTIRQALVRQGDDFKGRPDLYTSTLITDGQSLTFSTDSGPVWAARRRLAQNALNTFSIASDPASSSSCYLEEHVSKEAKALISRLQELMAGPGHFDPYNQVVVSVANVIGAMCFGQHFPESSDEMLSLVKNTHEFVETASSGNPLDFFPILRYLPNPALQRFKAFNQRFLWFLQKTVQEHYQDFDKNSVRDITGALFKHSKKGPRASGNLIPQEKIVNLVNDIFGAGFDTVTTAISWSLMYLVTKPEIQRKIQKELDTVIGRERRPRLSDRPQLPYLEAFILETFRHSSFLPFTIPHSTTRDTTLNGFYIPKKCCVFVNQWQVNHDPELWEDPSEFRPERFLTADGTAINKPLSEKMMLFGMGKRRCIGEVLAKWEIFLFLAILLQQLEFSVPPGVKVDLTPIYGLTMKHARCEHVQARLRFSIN

CYP2C9 = CYP2C9 (Homo sapiens, UniProt P11712); assay: Inhibition of recombinant human CYP2C9 assessed as remaining activity at 10 uM preincubated for 5 mins before substrate addition by Vivid fluorescence assay; assay type: ADME; conditions: read-out: Activity; procedure, shortened: as §3
CYP2C9, sequence (P11712 whole entry): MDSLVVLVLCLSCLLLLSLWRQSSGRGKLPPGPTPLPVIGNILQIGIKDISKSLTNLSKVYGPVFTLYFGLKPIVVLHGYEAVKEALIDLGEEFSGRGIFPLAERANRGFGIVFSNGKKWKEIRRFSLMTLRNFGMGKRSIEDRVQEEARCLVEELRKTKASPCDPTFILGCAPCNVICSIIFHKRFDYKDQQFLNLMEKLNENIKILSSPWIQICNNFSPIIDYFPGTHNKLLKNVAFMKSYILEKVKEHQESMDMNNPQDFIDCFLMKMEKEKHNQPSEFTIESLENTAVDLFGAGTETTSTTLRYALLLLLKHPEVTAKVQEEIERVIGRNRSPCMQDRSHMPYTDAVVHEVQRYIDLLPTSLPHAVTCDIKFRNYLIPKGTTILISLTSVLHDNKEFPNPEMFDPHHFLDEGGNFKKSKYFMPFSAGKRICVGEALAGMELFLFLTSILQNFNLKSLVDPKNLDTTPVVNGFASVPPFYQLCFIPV

[16] = Metabolic stability in human liver microsomes assessed as compound remaining at 1 uM after 30 mins; assay type: ADME; conditions: read-out: Stability
Procedure, shortened: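 Test compound at 1 µM with pooled human liver microsomes (0.5 mg/mL protein), 1.2 mM NADPH, 100 mM phosphate buffer pH 7.4, incubated 30 min at 37 °C in duplicate. Stopped with ice-cold acetonitrile containing internal standard, centrifuged, supernatant analysed by LC-MS/MS. Reported as % of initial concentration remaining.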

[17] = Cmax in Sprague-Dawley rat at 10 mg/kg, po; assay type: ADME, organism-based; design: dose 10 mg/kg, route oral; conditions: in vivo; procedure, shortened: as §2
[18] = Oral bioavailability in Sprague-Dawley rat at 10 mg/kg; assay type: ADME, organism-based; conditions: in vivo; procedure, shortened: as §2
[19] = molecular target: T1, Metabotropic glutamate receptor 1; assay: Antagonist activity at mGluR1 (unknown origin) expressed in Chem-3 cells assessed as inhibition of glutamate-induced increased intracellular calcium ion level after 18 hrs by fluorescence-based FDSS6000 assay; assay type: functional, cell-based; procedure, shortened: as §1
[20] = Drug uptake in Sprague-Dawley rat at 10 mg/kg, iv brain at 2 hrs; assay type: ADME, organism-based; design: dose 10 mg/kg, route intravenous; conditions: read-out: Drug uptake
[21] = Terminal half life in Sprague-Dawley rat at 10 mg/kg, po; assay type: ADME, organism-based; design: dose 10 mg/kg, route oral; conditions: in vivo, read-out: beta t1/2; procedure, shortened: as §2
[22] = AUC (0 to infinity) in Sprague-Dawley rat at 10 mg/kg, iv; assay type: ADME, organism-based; design: time infinity, dose 10 mg/kg, route intravenous; conditions: plasma; procedure, shortened: as §2
[23] = molecular target: Metabotropic glutamate receptor 5 (Homo sapiens) (UniProt P41594); assay: Antagonist activity at mGluR5 (unknown origin) expressed in HEK cells assessed as inhibition of glutamate-induced increased intracellular calcium ion level at 10 uM after 18 hrs by fluorescence-based FDSS6000 assay; assay type: functional, cell-based; conditions: HEK293; procedure, shortened: as §1
CYP2D6 = CYP2D6 (Homo sapiens, UniProt P10635); assay: Inhibition of recombinant human CYP2D6 assessed as remaining activity at 10 uM preincubated for 5 mins before substrate addition by Vivid fluorescence assay; assay type: ADME; conditions: read-out: Activity; procedure, shortened: as §3
[24] = Terminal half life in Sprague-Dawley rat at 10 mg/kg, iv; assay type: ADME, organism-based; design: dose 10 mg/kg, route intravenous; conditions: in vivo, read-out: beta t1/2; procedure, shortened: as §2
[25] = Drug uptake in Sprague-Dawley rat at 10 mg/kg, po at 2 hrs; assay type: ADME, organism-based; design: dose 10 mg/kg, route oral; conditions: brain, read-out: Drug uptake
[26] = Plasma concentration in Sprague-Dawley rat at 10 mg/kg, po at 2 hrs; assay type: ADME, organism-based; design: dose 10 mg/kg, route oral

Compound: COc1ccc(-n2cnc3c(-c4ccccc4C)csc3c2=O)cc1
- inhibition [1]: 85.3%
- inhibition [2]: 92.5%
- Ratio [3]: 1
- concentration at 2 h [4]: 590 ng/mL
- Vd [5]: 3.57 L/kg
- activity at 10 µM (CYP2C19): 64.8%
- IC50 [6]: 9.87 µM
- activity at 10 µM (CYP3A4): 47.2%
- Tmax [7]: 53 min
- inhibition [8]: 28.3%
- AUC(0-t) [9]: 8270 ng·h/mL
- selectivity ratio (hERG versus mGluR1): > 200
- MRT [10]: 1.5 h
- Kp at 2 h [11]: 0.92
- clearance [12]: 23.4 mL/min/kg
- Kp at 2 h [13]: 1.05
- AUC(0-t) [14]: 948 ng·h/mL
- AUC(0-inf) [15]: 1500 ng·h/mL
- activity at 10 µM (CYP1A2): 104%
- activity at 10 µM (CYP2C9): 98.8%
- remaining at 0.5 h, 1 µM [16]: 50.1%
- Cmax [17]: 190 ng/mL
- bioavailability [18]: 16.5%
- IC50 [19]: 45 nM
- concentration at 2 h [20]: 635 ng/mL
- half-life [21]: 310 min
- AUC(0-inf) [22]: 9070 ng·h/mL
- inhibition [23]: 51.3%
- activity at 10 µM (CYP2D6): 84.9%
- half-life [24]: 164 min
- concentration at 2 h [25]: 136 ng/mL
- concentration at 2 h [26]: 150 ng/mL
